The conditions of series [1]: historical studies; ref Harrison et al, 2016; cited from earlier work.
Series [2] is described as follows: Blood pharmacokinetics of MRZ in RRMM patients, Cycle 1 Day 8, non-compartmental. The series is classed as in vivo. To be noted: human, iv. The method in brief:
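Relapsed/refractory myeloma patients got the test compound at 0·3–0·5 mg/m² as a 2-h IV infusion on days 1, 4, 8 and 11 of 28-day cycles, with pomalidomide and oral dexamethasone. Saline hydration ran 1 h before and 2 h after infusion. Blood was sampled on Cycle 1 Day 8 pre-dose, at 40, 80 and 120 min into infusion, and 2–90 min after its end.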

The test system of series [3] is CT-L, T-L and C-L catalytic activities of the proteasome. The series can be described thus: Pharmacodynamics: proteasome activity in packed whole blood. To be noted: 0·4 and 0·5 mg/m^2 MRZ, study dosing schedule. It is filed as in vivo, human.
The conditions of series [4]: preclinical studies; ref Di et al, 2016; cited from earlier work.

The text below walks through data of article PMC6860364 (British journal of haematology, 2017).

Usually half-life stands for how long it takes for the measured level to halve. By Vd is commonly meant a proportionality between amount in the body and measured concentration, not a real space. By clearance is commonly meant the volume of plasma or blood freed of the substance per unit of time. Higher therefore signals a high capacity for elimination. For the molecule `C[C@@]12OC(=O)[C@]1([C@@H](O)[C@@H]1C=CCCC1)NC(=O)[C@@H]2CCCl` [MRZ, Marizomib], in series [1], the half-life was 6 to 10 min. In series [2], the Vd lay within 41 to 86 L and the clearance is 4200 to 9400 mL/min. For the same molecule, in series [3], the “proteasome subunit inhibition in PWB” value is “Partial or complete proteasome subunit inhibition in PWB was achieved”. Also, the “ability to cross the blood brain barrier (BBB)” value in series [4] is given as “crosses the BBB”.
